Assay: Pharmacokinetics of CK and its metabolite 20
Type: in vivo, healthy Chinese volunteers
Procedure, shortened: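 Healthy adults given one oral tablet dose fasting (overnight, or 10 h in a crossover food-effect arm); 30 subjects from the 100/200/400 mg groups were pooled with 24 from 200 mg fasting periods. Plasma was stored at −70°C, extracted with MTBE plus internal standards and assayed by LC-MS/MS. Cmax was observed and AUClast calculated by linear trapezoid, each divided by dose. The metabolite/parent ratio was also calculated. Genotyping used Sequenom MassARRAY, and log-transformed values were compared by one-way ANOVA.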

[1] = ABCC4 rs1151471 CC, n = 2, mean (SD)

## CC(C)=CCC[C@](C)(O)[C@H]1CC[C@]2(C)[C@@H]1[C@H](O)C[C@@H]1[C@@]3(C)CC[C@H](O)C(C)(C)[C@@H]3CC[C@]12C [20(S)-PPD, 20(S)-protopanaxadiol]
ABCB1 rs1045642 AA, mean (SD)
  20(S)-PPD AUClast/D: 0.59 (0.42)
  20(S)-PPD Cmax/D: 0.02 (0.02)
  Ratio 20(S)-PPD/CK AUClast/D: 1.99 (1.55) %
  Ratio 20(S)-PPD/CK Cmax/D: 0.54 (0.42) %
ABCB1 rs1045642 AG, mean (SD)
  20(S)-PPD AUClast/D: 0.87 (0.93)
  20(S)-PPD Cmax/D: 0.03 (0.03)
  Ratio 20(S)-PPD/CK AUClast/D: 5.28 (8.05) %
  Ratio 20(S)-PPD/CK Cmax/D: 1.49 (2.26) %
ABCB1 rs1045642 GG, mean (SD)
  20(S)-PPD AUClast/D: 0.82 (0.62)
  20(S)-PPD Cmax/D: 0.03 (0.02)
  Ratio 20(S)-PPD/CK AUClast/D: 3.23 (2.77) %
  Ratio 20(S)-PPD/CK Cmax/D: 0.80 (0.66) %
ABCB1 rs1128503 AA, mean (SD)
  20(S)-PPD AUClast/D: 0.90 (0.79)
  20(S)-PPD Cmax/D: 0.03 (0.03)
  Ratio 20(S)-PPD/CK AUClast/D: 4.27 (5.15) %
  Ratio 20(S)-PPD/CK Cmax/D: 1.30 (2.07) %
ABCB1 rs1128503 AG, mean (SD)
  20(S)-PPD AUClast/D: 0.77 (0.80)
  20(S)-PPD Cmax/D: 0.03 (0.03)
  Ratio 20(S)-PPD/CK AUClast/D: 4.67 (7.55) %
  Ratio 20(S)-PPD/CK Cmax/D: 1.12 (1.52) %
ABCB1 rs1128503 GG, mean (SD)
  20(S)-PPD AUClast/D: 0.73 (0.70)
  20(S)-PPD Cmax/D: 0.02 (0.02)
  Ratio 20(S)-PPD/CK AUClast/D: 1.89 (0.94) %
  Ratio 20(S)-PPD/CK Cmax/D: 0.46 (0.25) %
ABCB1 rs2032582 AA, mean (SD)
  20(S)-PPD AUClast/D: 0.78 (0.53)
  20(S)-PPD Cmax/D: 0.03 (0.02)
  Ratio 20(S)-PPD/CK AUClast/D: 4.64 (7.42) %
  Ratio 20(S)-PPD/CK Cmax/D: 1.20 (1.55) %
ABCB1 rs2032582 CA, mean (SD)
  20(S)-PPD Cmax/D: 0.03 (0.03)
  Ratio 20(S)-PPD/CK AUClast/D: 4.60 (7.08) %
  Ratio 20(S)-PPD/CK Cmax/D: 1.34 (2.13) %
ABCB1 rs2032582 CC, mean (SD)
  20(S)-PPD AUClast/D: 0.92 (0.62)
  20(S)-PPD Cmax/D: 0.03 (0.02)
  Ratio 20(S)-PPD/CK AUClast/D: 3.50 (2.84) %
  Ratio 20(S)-PPD/CK Cmax/D: 0.74 (0.49) %
ABCC2 rs717620 CC, mean (SD)
  20(S)-PPD AUClast/D: 0.64 (0.51)
  20(S)-PPD Cmax/D: 0.02 (0.02)
  Ratio 20(S)-PPD/CK AUClast/D: 3.02 (4.69) %
  Ratio 20(S)-PPD/CK Cmax/D: 0.77 (0.99) %
ABCC2 rs717620 CT, mean (SD)
  20(S)-PPD AUClast/D: 1.09 (1.02)
  20(S)-PPD Cmax/D: 0.04 (0.04)
  Ratio 20(S)-PPD/CK AUClast/D: 6.00 (7.83) %
  Ratio 20(S)-PPD/CK Cmax/D: 1.65 (2.39) %
ABCC2 rs2273697 GA, mean (SD)
  20(S)-PPD AUClast/D: 0.81 (0.63)
  20(S)-PPD Cmax/D: 0.03 (0.02)
  Ratio 20(S)-PPD/CK AUClast/D: 4.54 (6.68) %
  Ratio 20(S)-PPD/CK Cmax/D: 0.96 (1.36) %
ABCC2 rs2273697 GG, mean (SD)
  20(S)-PPD AUClast/D: 0.83 (0.84)
  20(S)-PPD Cmax/D: 0.03 (0.03)
  Ratio 20(S)-PPD/CK AUClast/D: 4.19 (6.15) %
  Ratio 20(S)-PPD/CK Cmax/D: 1.22 (1.87) %
ABCC2 rs2756109 GG, mean (SD)
  20(S)-PPD AUClast/D: 0.61 (0.41)
  20(S)-PPD Cmax/D: 0.02 (0.02)
  Ratio 20(S)-PPD/CK AUClast/D: 2.42 (1.84) %
ABCC2 rs3740066 CC, mean (SD)
  20(S)-PPD AUClast/D: 0.64 (0.51)
  20(S)-PPD Cmax/D: 0.02 (0.02)
  Ratio 20(S)-PPD/CK AUClast/D: 3.03 (4.8) %
  Ratio 20(S)-PPD/CK Cmax/D: 0.78 (1.02) %
ABCC2 rs3740066 CT, mean (SD)
  20(S)-PPD AUClast/D: 1.06 (0.99)
  20(S)-PPD Cmax/D: 0.04 (0.03)
  Ratio 20(S)-PPD/CK AUClast/D: 5.95 (7.51) %
  Ratio 20(S)-PPD/CK Cmax/D: 1.63 (2.29) %
ABCC2 rs3740066 TT, n = 1
  20(S)-PPD AUClast/D: 0.58 (—)
  20(S)-PPD Cmax/D: 0.01 (—)
  Ratio 20(S)-PPD/CK AUClast/D: 1.04 (—) %
  Ratio 20(S)-PPD/CK Cmax/D: 0.22 (—) %
ABCC3 rs4148416 CC, mean (SD)
  20(S)-PPD AUClast/D: 0.77 (0.69)
  20(S)-PPD Cmax/D: 0.03 (0.02)
  Ratio 20(S)-PPD/CK AUClast/D: 3.64 (5.23) %
  Ratio 20(S)-PPD/CK Cmax/D: 0.90 (1.07) %
ABCC3 rs4148416 CT, mean (SD)
  20(S)-PPD AUClast/D: 0.99 (1.01)
  20(S)-PPD Cmax/D: 0.04 (0.04)
  Ratio 20(S)-PPD/CK AUClast/D: 6.12 (8.47) %
  Ratio 20(S)-PPD/CK Cmax/D: 1.87 (2.85) %
ABCC3 rs4793665 CT, mean (SD)
  20(S)-PPD AUClast/D: 0.61 (0.58)
  20(S)-PPD Cmax/D: 0.02 (0.02)
  Ratio 20(S)-PPD/CK AUClast/D: 2.27 (2.88) %
  Ratio 20(S)-PPD/CK Cmax/D: 0.54 (0.52) %
ABCC3 rs4793665 TT, mean (SD)
  20(S)-PPD AUClast/D: 0.89 (0.82)
  20(S)-PPD Cmax/D: 0.03 (0.03)
  Ratio 20(S)-PPD/CK AUClast/D: 4.86 (6.83) %
  Ratio 20(S)-PPD/CK Cmax/D: 1.32 (1.92) %
ABCC3 rs12051822 GA, mean (SD)
  20(S)-PPD AUClast/D: 1.17 (0.94)
  20(S)-PPD Cmax/D: 0.04 (0.03)
  Ratio 20(S)-PPD/CK AUClast/D: 6.84 (8.31) %
  Ratio 20(S)-PPD/CK Cmax/D: 1.44 (1.56) %
ABCC3 rs12051822 GG, mean (SD)
  20(S)-PPD AUClast/D: 0.74 (0.72)
  20(S)-PPD Cmax/D: 0.03 (0.03)
  Ratio 20(S)-PPD/CK AUClast/D: 3.60 (5.48) %
  Ratio 20(S)-PPD/CK Cmax/D: 1.09 (1.81) %
[1]
  20(S)-PPD AUClast/D: 2.65 (1.59)
  20(S)-PPD Cmax/D: 0.09 (0.03)
  Ratio 20(S)-PPD/CK AUClast/D: 20.61 (14.96) %
  Ratio 20(S)-PPD/CK Cmax/D: 4.33 (2.43) %
ABCC4 rs1151471 TC, mean (SD)
  20(S)-PPD AUClast/D: 0.99 (0.81)
  20(S)-PPD Cmax/D: 0.04 (0.03)
  Ratio 20(S)-PPD/CK AUClast/D: 5.99 (7.30) %
  Ratio 20(S)-PPD/CK Cmax/D: 1.83 (2.49) %
ABCC4 rs1151471 TT, mean (SD)
  20(S)-PPD AUClast/D: 0.58 (0.54)
  20(S)-PPD Cmax/D: 0.02 (0.02)

Reference: paper PMC6606825 (Journal of Ginseng Research, 2018)
